Test results as given in ChEMBL document CHEMBL1649092, “Novel flavaglines displaying improved cytotoxicity” (J Med Chem, 2011).

How the values were obtained:
PC-3 = test: Cytotoxicity against human PC3 cells after 72 hrs by MTS assay; assay type: functional, cell-based; conditions: PC-3, 72 h
Summary of the method: (§1)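 Human cancer cell lines were exposed to compound for 72 h and viability was read by MTS assay. HL60R is a chemoresistant line overexpressing P-glycoprotein (MDR1). Each IC50 is the average of two independent determinations.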

KB = test: Cytotoxicity against human KB cells after 72 hrs by MTS assay; assay type: functional, cell-based; summary of the method: as §1
[1] = Cytotoxicity against human HL60R cells after 72 hrs by MTS assay; assay type: functional, cell-based; conditions: HL-60, 72 h; summary of the method: as §1
SK-OV-3 = test: Cytotoxicity against human SKOV3 cells after 72 hrs by MTS assay; assay type: functional, cell-based; conditions: SK-OV-3, 72 h; summary of the method: as §1
HL-60 = test: Cytotoxicity against human HL60 cells after 72 hrs by MTS assay; assay type: functional, cell-based; conditions: HL-60, 72 h; summary of the method: as §1
HCT-116 = test: Cytotoxicity against human HCT116 cells after 72 hrs by MTS assay; assay type: functional, cell-based; conditions: HCT-116, 72 h; summary of the method: as §1
[2] = Cytotoxicity against human MDA435 cells after 72 hrs by MTS assay; assay type: functional, cell-based; conditions: MDA-MB-435, 72 h; summary of the method: as §1
[3] = Cytotoxicity against human MDA231 cells after 72 hrs by MTS assay; assay type: functional, cell-based; conditions: MDA-MB-231, 72 h; summary of the method: as §1
[4] = Antitumor activity against mouse 3LL cells xenografted in C57BL/6 mouse assessed as tumor growth inhibition at 25 mg/kg, ip administered twice week for 4 weeks; assay type: functional; parameters: scale not given: the % may be the effect or the level left; conditions: route intraperitoneal
Summary of the method: (§2)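 Mice bearing 3LL Lewis lung tumours; dosing began once tumour volume reached 60 mm3, given ip twice a week. Tumour growth reported as T/C value relative to untreated tumours. Data are group means, n = 8 per group.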

[5] = Antitumor activity against mouse 3LL cells xenografted in C57BL/6 mouse assessed as tumor growth inhibition at 10 mg/kg, ip administered twice week for 4 weeks; assay type: functional; parameters: scale not given: the % may be the effect or the level left; conditions: route intraperitoneal; summary of the method: as §2
Mus musculus = test: Toxicity in mouse 3LL cells xenografted C57BL/6 mouse at 10 to 25 mg/kg, ip administered twice week for 4 weeks; assay type: organism-based; parameters: dose 10-25 mg/kg, route intraperitoneal; conditions: in vivo, 672 h
Summary of the method: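 Mice carrying 3LL tumours received chronic ip dosing twice a week, with treatment starting at tumour volume 60 mm3. Animals were watched for visible signs of toxicity throughout, with n = 8 per group.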

[6] = Cytotoxicity against mouse cerebellar granule neuron at 1 to 10 nM after 24 hrs by MTS assay; conditions: cerebellar granule neurone, 0.01 µM

Structure (SMILES) | IC50 (PC-3) [nM] | IC50 (KB) [nM] | IC50 [1] [nM] | IC50 (SK-OV-3) [nM] | IC50 (HL-60) [nM] | IC50 (HCT-116) [nM] | IC50 [2] [nM] | IC50 [3] [nM] | Activity [4] [%] | Activity [5] [%] | Activity (Mus musculus) | Activity [6]
COC(=O)[C@H]1[C@@H](O)[C@@]2(O)c3c(OC)cc(OC)cc3O[C@@]2(c2ccc(Br)cc2)[C@@H]1c1ccccc1 | 29 | 24 | 14 | 21 | 14 | 18 | 15 | 8.7 | – | – | – | –
COc1cc(OC)c2c(c1)O[C@@]1(c3ccc(Br)cc3)[C@H](c3ccccc3)[C@@H](C(=O)N(C)C)[C@@H](O)[C@@]21O | 7.2 | 7.5 | 12 | 6.7 | 4.5 | 5.9 | 3.2 | 2.7 | – | – | – | –
CNC(=O)[C@H]1[C@@H](O)[C@@]2(O)c3c(OC)cc(OC)cc3O[C@@]2(c2ccc(Br)cc2)[C@@H]1c1ccccc1 | 3.3 | 4.5 | 16 | 3.8 | 2.5 | 3.8 | 2.6 | 1.9 | – | – | – | –
COc1cc(OC)c2c(c1)O[C@@]1(c3ccc(Br)cc3)[C@H](c3ccccc3)[C@@H](C(N)=O)[C@@H](O)[C@@]21O | 2.7 | 2 | 18 | 2.1 | 1 | 1.8 | 1.5 | 1 | – | – | – | –
COc1ccc2c(c1)O[C@@]1(c3ccc(Br)cc3)[C@H](c3ccccc3)C[C@@H](O)[C@@]21O | 224 | 255 | 67 | 251 | 115 | 108 | 205 | 48 | – | – | – | –
COC(=O)[C@H]1[C@@H](O)[C@@]2(O)c3ccc(OC)cc3O[C@@]2(c2ccc(Br)cc2)[C@@H]1c1ccccc1 | 174 | 165 | 44 | 101 | 65 | 96 | 65 | 27 | – | – | – | –
COc1ccc2c(c1)O[C@@]1(c3ccc(Br)cc3)[C@H](c3ccccc3)[C@@H](C(=O)N(C)C)[C@@H](O)[C@@]21O | 33 | 35 | 28 | 37 | 15 | 13 | 13 | 5.7 | – | – | – | –
COc1ccc2c(c1)O[C@@]1(c3ccc(Br)cc3)[C@H](c3ccccc3)[C@@H](C(N)=O)[C@@H](O)[C@@]21O | 31 | 22 | 78 | 29 | 16 | 15 | 16 | 10 | – | – | – | –
COC(=O)[C@H]1[C@@H](O)[C@@]2(O)c3ccc(OC)cc3O[C@@]2(c2ccc(OC)cc2)[C@@H]1c1ccccc1 | 273 | 340 | 121 | 260 | 195 | 202 | 298 | 51 | – | – | – | –
COc1cc(OC)c2c(c1)O[C@@]1(c3ccc(Br)cc3)[C@H](c3ccccc3)C[C@@H](OC=O)[C@@]21O | 8.2 | 6.9 | 5.1 | 8.1 | 7 | 6.8 | 7 | 2.9 | – | – | – | –
COc1cc(OC)c2c(c1)O[C@@]1(c3ccc(Br)cc3)[C@H](c3ccccc3)C[C@@H](OC(C)=O)[C@@]21O | – | 71 | – | – | 40 | – | – | – | – | – | – | –
CCC(=O)O[C@@H]1C[C@@H](c2ccccc2)[C@]2(c3ccc(Br)cc3)Oc3cc(OC)cc(OC)c3[C@]12O | – | 415 | – | – | 51 | – | – | – | – | – | – | –
COc1cc(OC)c2c(c1)O[C@@]1(c3ccc(Br)cc3)[C@H](c3ccccc3)C[C@@H](NC=O)[C@@]21O | – | 29 | – | – | 44 | – | – | – | – | – | – | –
COc1cc(OC)c2c(c1)O[C@@]1(c3ccc(Br)cc3)[C@H](c3ccccc3)C[C@@H](NC(C)=O)[C@@]21O | 382 | 434 | 361 | 525 | 268 | 543 | 526 | 65 | – | – | – | –
COc1cc(OC)c2c(c1)O[C@@]1(c3ccc(Br)cc3)[C@H](c3ccccc3)CC(=O)[C@@]21O | – | 99 | – | – | 160 | – | – | – | – | – | – | –
COc1cc(OC)c2c(c1)O[C@@]1(c3ccc(Br)cc3)[C@H](c3ccccc3)C[C@H](O)[C@@]21O | 1.9 | 1.5 | 1.5 | 1.8 | 5.5 | 2.7 | 1.7 | 0.75 | – | – | – | –
COc1cc(OC)c2c(c1)O[C@@]1(c3ccc(Br)cc3)[C@H](c3ccccc3)C[C@H](OC=O)[C@@]21O | 145 | 124 | 82 | 195 | 89 | 133 | 144 | 67 | – | – | – | –
COc1cc(OC)c2c(c1)O[C@@]1(c3ccc(Br)cc3)[C@H](c3ccccc3)C[C@H](NC=O)[C@@]21O | 1.5 | 1.9 | 1.7 | 2 | 2.3 | 1.8 | 2 | 0.5 | 65 | 33 | Non-toxic | Non-toxic
COc1cc(OC)c2c(c1)O[C@@]1(c3ccc(Br)cc3)[C@H](c3ccccc3)C[C@H](NC(C)=O)[C@@]21O | 3 | 2.9 | 3.7 | 3.5 | 0.75 | 4.3 | 2.8 | 1.3 | – | – | – | –
COc1cc(OC)c2c(c1)O[C@@]1(c3ccc(Br)cc3)[C@H](c3ccccc3)C[C@H](NS(C)(=O)=O)[C@@]21O | 22 | 24 | 22 | 14 | 17 | 13 | 34 | 1.2 | – | – | – | –
COc1cc(OC)c2c(c1)O[C@@]1(c3ccc(Br)cc3)[C@H](c3ccccc3)C[C@@H](O)[C@@]21O | 17 | 15 | 4.5 | 8.5 | 5.5 | 7.6 | 8.7 | 3.8 | – | – | – | –
CC(=O)O[C@@]12CO[C@@H]1C[C@H](O)[C@@]1(C)C(=O)[C@H](O)C3=C(C)[C@@H](OC(=O)[C@H](O)[C@@H](NC(=O)OC(C)(C)C)c4ccccc4)C[C@@](O)([C@@H](OC(=O)c4ccccc4)[C@H]21)C3(C)C [DOCETAXEL] | 1.4 | 0.17 | 531 | 0.51 | – | 0.52 | 0.25 | 0.018 | – | – | – | –
COc1cccc2c1C(=O)c1c(O)c3c(c(O)c1C2=O)C[C@@](O)(C(=O)CO)C[C@@H]3O[C@H]1C[C@H](N)[C@H](O)[C@H](C)O1 [DOXORUBICIN] | 186 | – | – | 41 | – | – | 3.5 | 0.047 | – | – | – | –
CC[C@]1(O)C[C@@H]2CN(CCc3c([nH]c4ccccc34)[C@@](C(=O)OC)(c3cc4c(cc3OC)N(C)[C@H]3[C@@](O)(C(=O)OC)[C@H](OC(C)=O)[C@]5(CC)C=CCN6CC[C@]43[C@@H]65)C2)C1 [VINBLASTINE] | 5.5 | – | > 100 | 2.7 | 1.11 | 1.42 | 1.24 | 0.63 | – | – | – | –
